Where no end group is shown, it is not given here.
Experiments:
[1] = test system: myosin-X MyTH4–FERM cassette; experiment: Pull-down with GST-fused C-terminal tail peptides of α- and β-tubulins; format: binding, human; conditions: 20 mM Tris–HCl (pH 8.0), 50 mM NaCl, 1 mM DTT, 4°C, 30 min
Outline: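 Purified MyTH4–FERM cassette was mixed with GST-fused α1A-tubulin (399–451) or β2B-tubulin (390–445) tail peptide in 20 mM Tris–HCl pH 8.0, 50 mM NaCl, 1 mM DTT at 4°C for 30 min. Glutathione-Sepharose was then added for 10 min at 4°C, with five washes. Elution used 20 mM glutathione in 50 mM Tris–HCl pH 8.0 with 150 mM NaCl, then SDS–PAGE.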

[2] = test system: C-terminal acidic tail peptide of β2B-tubulin; experiment: Pull-down of wild-type and mutated MyTH4–FERM cassettes with GST-tubulin tail; format: binding; conditions: SDS–PAGE
Outline: (§1)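 Human myosin-X MyTH4–FERM cassette (wild type or site-directed mutants) was expressed in E. coli BL21Star(DE3) at 20°C with 0.1 mM IPTG. It was Ni-NTA purified, then His-tag cleaved with HRV3C, then run over cation exchange and gel filtration. GST bait was human DCC 1390–1447 or β2B-tubulin 390–445. Cassette and bait were mixed with glutathione-Sepharose at 4°C, washed, and eluates resolved by SDS–PAGE.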

DCC P3 peptide = experiment: Pull-down of wild-type and mutated MyTH4–FERM cassettes with GST-DCC P3 peptide; format: binding, human; conditions: SDS–PAGE
Outline: as §1

[3] = molecular target: T1, myosin-X MyTH4–FERM cassette K1647D/K1650D (human, UniProt Q9HD67 1486-2058, Δ20 deletion (residues 1872–1891) | K1647D | K1650D); experiment: pull-down
T1 sequence (looked up): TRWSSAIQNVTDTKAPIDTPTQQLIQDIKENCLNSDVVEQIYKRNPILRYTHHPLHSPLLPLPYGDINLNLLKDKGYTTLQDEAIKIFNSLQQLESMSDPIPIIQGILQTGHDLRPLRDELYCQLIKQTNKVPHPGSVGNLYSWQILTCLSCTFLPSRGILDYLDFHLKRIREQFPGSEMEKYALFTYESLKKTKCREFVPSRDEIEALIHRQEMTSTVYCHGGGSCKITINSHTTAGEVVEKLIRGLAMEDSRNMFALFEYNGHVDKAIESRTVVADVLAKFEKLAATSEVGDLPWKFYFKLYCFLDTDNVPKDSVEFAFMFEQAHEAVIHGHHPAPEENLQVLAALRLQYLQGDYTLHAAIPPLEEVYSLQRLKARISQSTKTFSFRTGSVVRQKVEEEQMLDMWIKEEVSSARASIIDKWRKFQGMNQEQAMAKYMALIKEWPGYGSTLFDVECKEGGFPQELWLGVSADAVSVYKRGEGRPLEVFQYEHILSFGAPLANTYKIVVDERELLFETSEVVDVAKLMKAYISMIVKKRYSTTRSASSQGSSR

[4] = molecular target: T2, myosin-X MyTH4–FERM cassette F2002K (human, UniProt Q9HD67 1486-2058, Δ20 deletion (residues 1872–1891) | F2002K); experiment: pull-down
T2 sequence (looked up): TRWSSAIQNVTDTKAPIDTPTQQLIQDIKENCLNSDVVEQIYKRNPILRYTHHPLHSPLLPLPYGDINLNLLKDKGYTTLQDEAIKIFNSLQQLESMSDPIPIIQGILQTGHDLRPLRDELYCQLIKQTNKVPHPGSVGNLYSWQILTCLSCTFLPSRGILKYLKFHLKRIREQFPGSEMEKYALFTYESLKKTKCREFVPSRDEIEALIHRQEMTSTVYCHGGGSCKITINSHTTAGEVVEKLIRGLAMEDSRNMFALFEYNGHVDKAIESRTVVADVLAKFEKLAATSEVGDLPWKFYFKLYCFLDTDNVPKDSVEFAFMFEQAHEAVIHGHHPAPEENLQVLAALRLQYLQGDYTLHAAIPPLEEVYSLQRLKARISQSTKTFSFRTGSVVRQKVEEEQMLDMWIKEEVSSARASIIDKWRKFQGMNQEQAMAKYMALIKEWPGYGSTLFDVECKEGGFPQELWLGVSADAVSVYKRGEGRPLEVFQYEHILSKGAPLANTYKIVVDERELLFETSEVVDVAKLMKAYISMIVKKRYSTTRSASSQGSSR

DCC = experiment: Co-immunoprecipitation of DCC with myc-tagged myosin-X MyTH4–FERM; format: cell-based; conditions: HEK293T cells, anti-myc antibody, immunoblot

## α-tubulin C-terminal acidic tail peptide: GST-fused C-terminal tail peptide of α1A-tubulin (399–451)
[1]
  binding of tubulin C-terminal acidic tail peptides: binds

## β-tubulin C-terminal acidic tail peptide: GST-fused C-terminal acidic tail peptide of β2B-tubulin (390–445) ({GST}-RRKAFLHWYTGEGMDEMEFTEAESNMNDLVSEYQQYQDATADEQGEFEEEEGEDEA; not fully specified)
[1]
  binding of tubulin C-terminal acidic tail peptides: binds

B1: Myo-X (K1647D/K1650D) (protein)
chain: TRWSSAIQNVTDTKAPIDTPTQQLIQDIKENCLNSDVVEQIYKRNPILRYTHHPLHSPLLPLPYGDINLNLLKDKGYTTLQDEAIKIFNSLQQLESMSDPIPIIQGILQTGHDLRPLRDELYCQLIKQTNKVPHPGSVGNLYSWQILTCLSCTFLPSRGILDYLDFHLKRIREQFPGSEMEKYALFTYESLKKTKCREFVPSRDEIEALIHRQEMTSTVYCHGGGSCKITINSHTTAGEVVEKLIRGLAMEDSRNMFALFEYNGHVDKAIESRTVVADVLAKFEKLAATSEVGDLPWKFYFKLYCFLDTDNVPKDSVEFAFMFEQAHEAVIHGHHPAPEENLQVLAALRLQYLQGDYTLHAAIPPLEEVYSLQRLKARISQSTKTFSFRTGSVVRQKVEEEQMLDMWIKEEVSSARASIIDKWRKFQGMNQEQAMAKYMALIKEWPGYGSTLFDVECKEGGFPQELWLGVSADAVSVYKRGEGRPLEVFQYEHILSFGAPLANTYKIVVDERELLFETSEVVDVAKLMKAYISMIVKKRYSTTRSASSQGSSR
modifications: left off: His6, N-terminal, cleaved
[2]
  binding to β2B-tubulin C-terminal tail peptide: abolished binding
DCC P3 peptide
  binding to DCC P3 peptide: only weakly affected binding
DCC P3 peptide; listed as K1647D/K1650D
  binding to DCC P3 peptide: only a slight reduction in DCC binding

B2: Myo-X (F2002K) (protein)
chain: TRWSSAIQNVTDTKAPIDTPTQQLIQDIKENCLNSDVVEQIYKRNPILRYTHHPLHSPLLPLPYGDINLNLLKDKGYTTLQDEAIKIFNSLQQLESMSDPIPIIQGILQTGHDLRPLRDELYCQLIKQTNKVPHPGSVGNLYSWQILTCLSCTFLPSRGILKYLKFHLKRIREQFPGSEMEKYALFTYESLKKTKCREFVPSRDEIEALIHRQEMTSTVYCHGGGSCKITINSHTTAGEVVEKLIRGLAMEDSRNMFALFEYNGHVDKAIESRTVVADVLAKFEKLAATSEVGDLPWKFYFKLYCFLDTDNVPKDSVEFAFMFEQAHEAVIHGHHPAPEENLQVLAALRLQYLQGDYTLHAAIPPLEEVYSLQRLKARISQSTKTFSFRTGSVVRQKVEEEQMLDMWIKEEVSSARASIIDKWRKFQGMNQEQAMAKYMALIKEWPGYGSTLFDVECKEGGFPQELWLGVSADAVSVYKRGEGRPLEVFQYEHILSKGAPLANTYKIVVDERELLFETSEVVDVAKLMKAYISMIVKKRYSTTRSASSQGSSR
modifications: left off: His6, N-terminal, cleaved
[2]
  binding to β2B-tubulin C-terminal tail peptide: no effect on tubulin tail binding
[2]; listed as F2002K
  binding to β2B-tubulin C-terminal tail peptide: no effect on binding to the tubulin tail
DCC P3 peptide
  binding to DCC P3 peptide: abolished the binding
DCC P3 peptide; listed as F2002K
  binding to DCC P3 peptide: abolished DCC binding

B3: GST-fused DCC P3 peptide (residues 1390–1447) (peptide, UniProt P43146 1390-1447, looked up)
chain: ARSPLLPVSVPTAPEVSEESHKPTEDSANVYEQDDLSEQMASLEGLMKQLNAITGSAF
[3]
  binding result: binds

B4: GST-fused β2B-tubulin C-terminal acidic tail peptide (390–445) (peptide, UniProt Q9BVA1 390-445, looked up)
chain: RRKAFLHWYTGEGMDEMEFTEAESNMNDLVSEYQQYQDATADEQGEFEEEEGEDEA
modifications: also: GST-fused (side not given here)
[4]
  binding result: binds

B5: myc-tagged myosin-X MyTH4–FERM cassette: myc-tagged full-length MyTH4–FERM cassette (residues 1486–2058) (protein)
chain: TRWSSAIQNVTDTKAPIDTPTQQLIQDIKENCLNSDVVEQIYKRNPILRYTHHPLHSPLLPLPYGDINLNLLKDKGYTTLQDEAIKIFNSLQQLESMSDPIPIIQGILQTGHDLRPLRDELYCQLIKQTNKVPHPGSVGNLYSWQILTCLSCTFLPSRGILKYLKFHLKRIREQFPGSEMEKYALFTYESLKKTKCREFVPSRDEIEALIHRQEMTSTVYCHGGGSCKITINSHTTAGEVVEKLIRGLAMEDSRNMFALFEYNGHVDKAIESRTVVADVLAKFEKLAATSEVGDLPWKFYFKLYCFLDTDNVPKDSVEFAFMFEQAHEAVIHGHHPAPEENLQVLAALRLQYLQGDYTLHAAIPPLEEVYSLQRLKARISQSTKTFTPCERLEKRRTSFLEGTLRRSFRTGSVVRQKVEEEQMLDMWIKEEVSSARASIIDKWRKFQGMNQEQAMAKYMALIKEWPGYGSTLFDVECKEGGFPQELWLGVSADAVSVYKRGEGRPLEVFQYEHILSFGAPLANTYKIVVDERELLFETSEVVDVAKLMKAYISMIVKKRYSTTRSASSQGSSR
modifications: left off: myc, end not stated, kept
DCC
  co-immunoprecipitation of DCC: co-immunoprecipitation of DCC

B6: myc–MyTH4–FERM(ΔC): residues 1486–1954, lacks subdomain C of the FERM domain (protein)
chain: TRWSSAIQNVTDTKAPIDTPTQQLIQDIKENCLNSDVVEQIYKRNPILRYTHHPLHSPLLPLPYGDINLNLLKDKGYTTLQDEAIKIFNSLQQLESMSDPIPIIQGILQTGHDLRPLRDELYCQLIKQTNKVPHPGSVGNLYSWQILTCLSCTFLPSRGILKYLKFHLKRIREQFPGSEMEKYALFTYESLKKTKCREFVPSRDEIEALIHRQEMTSTVYCHGGGSCKITINSHTTAGEVVEKLIRGLAMEDSRNMFALFEYNGHVDKAIESRTVVADVLAKFEKLAATSEVGDLPWKFYFKLYCFLDTDNVPKDSVEFAFMFEQAHEAVIHGHHPAPEENLQVLAALRLQYLQGDYTLHAAIPPLEEVYSLQRLKARISQSTKTFTPCERLEKRRTSFLEGTLRRSFRTGSVVRQKVEEEQMLDMWIKEEVSSARASIIDKWRKFQGMNQEQAMAKYMALIKEWPGYG
modifications: left off: myc, end not stated, kept
DCC
  co-immunoprecipitation of DCC: no interaction

Source: article PMC3155308 (The EMBO Journal, 2011)
